According to ChEMBL document CHEMBL3286203, “Reactive oxygen species (ROS) inducible DNA cross-linking agents and their effect on cancer cells and normal lymphocytes” (J Med Chem, 2014):
Active and inactive are the calls of the source. The calls are words filed in the database; no cut-off is given here.

Assays:
ACHN = experiment: Cytotoxicity against human ACHN cells assessed as growth inhibition at 10 uM after 48 hrs by SRB assay; assay type: functional, cell-based
Procedure, shortened: (§1)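 NCI DTP 60-cell-line screen run at the NCI. Cells were grown in RPMI 1640 with 5% FBS and 2 mM L-glutamine. They were seeded at 5000–40 000 cells/well depending on doubling time and grown in two plates per line. Each was exposed to a single 10 μM dose for 48 h at 37 °C, 5% CO2, 95% air, 100% humidity. Read-out was percent growth.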

786-0 = experiment: Cytotoxicity against human 786-0 cells assessed as growth inhibition at 10 uM after 48 hrs by SRB assay; assay type: functional, cell-based; procedure, shortened: as §1
M14 = experiment: Cytotoxicity against human M14 cells assessed as growth inhibition at 10 uM after 48 hrs by SRB assay; assay type: functional, cell-based; procedure, shortened: as §1
HOP-92 = experiment: Cytotoxicity against human HOP92 cells assessed as growth inhibition at 10 uM after 48 hrs by SRB assay; assay type: functional, cell-based; procedure, shortened: as §1
LOX IMVI = experiment: Cytotoxicity against human LOXIMVI cells assessed as growth inhibition at 10 uM after 48 hrs by SRB assay; assay type: functional, cell-based; procedure, shortened: as §1
BT-549 = experiment: Cytotoxicity against human BT549 cells assessed as growth inhibition at 10 uM after 48 hrs by SRB assay; assay type: functional, cell-based; procedure, shortened: as §1
OVCAR-5 = experiment: Cytotoxicity against human OVCAR5 cells assessed as growth inhibition at 10 uM after 48 hrs by SRB assay; assay type: functional, cell-based
Procedure, shortened: (§2)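 Single-dose screen run by the NCI Developmental Therapeutics Program (NCI-60). Cells were grown in RPMI 1640 with 5% fetal bovine serum and 2 mM L-glutamine. They were plated at 5000–40 000 cells/well, depending on doubling time. Each line was run in two plates and exposed to 10 μM drug for 48 h at 37 °C, 5% CO2, 100% humidity. Read-out was growth percent.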

MDA-MB-468 [1] = experiment: Cytotoxicity against human MDA-MB-468 cells assessed as growth inhibition at 10 uM after 48 hrs by SRB assay; assay type: functional, cell-based; procedure, shortened: as §2
Hs-578T = experiment: Cytotoxicity against human Hs578T cells assessed as growth inhibition at 10 uM after 48 hrs by SRB assay; assay type: functional, cell-based; procedure, shortened: as §1
TK-10 = experiment: Cytotoxicity against human TK10 cells after 48 hrs by SRB assay; assay type: functional; details: TK-10, 48 h
Procedure, shortened: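 GI50 from the NCI-60 DTP human tumour line screen. Lines grown in RPMI 1640 with 5% fetal bovine serum and 2 mM L-glutamine, plated at 5000–40 000 cells/well according to doubling time. Incubated 48 h at 37 °C, 5% CO2.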

A549 = experiment: Cytotoxicity against human A549 cells assessed as growth inhibition at 10 uM after 48 hrs by SRB assay; assay type: functional, cell-based; procedure, shortened: as §1
SNB-19 = experiment: Cytotoxicity against human SNB19 cells assessed as growth inhibition at 10 uM after 48 hrs by SRB assay; assay type: functional, cell-based
Procedure, shortened: (§3)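 NCI-60 DTP human tumour line screen. Cells grown in RPMI 1640 with 5% fetal bovine serum and 2 mM L-glutamine, plated at 5000–40 000 cells/well according to doubling time. Single dose of 10 μM for 48 h at 37 °C, 5% CO2, 95% air, 100% humidity, two plates per line. Read-out is growth percent.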

UACC-257 = experiment: Cytotoxicity against human UACC257 cells assessed as growth inhibition at 10 uM after 48 hrs by SRB assay; assay type: functional, cell-based; procedure, shortened: as §3
HCC 2998 = experiment: Cytotoxicity against human HCC2998 cells assessed as growth inhibition at 10 uM after 48 hrs by SRB assay; assay type: functional, cell-based; procedure, shortened: as §1
MDA-MB-468 [2] = experiment: Cytotoxicity against human MDA-MB-468 cells after 48 hrs by SRB assay; assay type: functional; details: MDA-MB-468, 48 h
Procedure, shortened: (§4)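 GI50 from the NCI Developmental Therapeutics Program in vitro human tumor cell screen. Cell lines were maintained in RPMI 1640 with 5% fetal bovine serum and 2 mM L-glutamine. They were seeded at 5000–40 000 cells/well, depending on each line's doubling time, then exposed to drug for 48 h at 37 °C, 5% CO2.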

SK-MEL-2 = experiment: Cytotoxicity against human SK-MEL-2 cells assessed as growth inhibition at 10 uM after 48 hrs by SRB assay; assay type: functional, cell-based; procedure, shortened: as §2
CCRF-CEM = experiment: Cytotoxicity against human CCRF-CEM cells assessed as growth inhibition at 10 uM after 48 hrs by SRB assay; assay type: functional, cell-based; procedure, shortened: as §1
NCI-H522 = experiment: Cytotoxicity against human NCI-H522 cells assessed as growth inhibition at 10 uM after 48 hrs by SRB assay; assay type: functional, cell-based; procedure, shortened: as §2
DU-145 = experiment: Cytotoxicity against human DU145 cells assessed as growth inhibition at 10 uM after 48 hrs by SRB assay; assay type: functional, cell-based; procedure, shortened: as §1
[3] = Induction of [32P]-labeled 49-mer oligonucleotide duplex DNA 12 interstrand cross-linking (unknown origin) at purine nucleotide site using compound radiolabeled at 5' of 12b in phosphate buffer at pH 7 at 90 degC after 30 mins by PAGE
SF-268 = experiment: Cytotoxicity against human SF268 cells assessed as growth inhibition at 10 uM after 48 hrs by SRB assay; assay type: functional, cell-based; procedure, shortened: as §2
[4] = Induction of [32P]-labeled 49-mer oligonucleotide duplex DNA 12 interstrand cross-linking (unknown origin) at purine nucleotide site using compound radiolabeled at 5' of 12a at 90 deg C after 30 mins by PAGE in presence of piperidine
Procedure, shortened: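 Cross-linked duplex, with strand 12a 32P-labelled at the 5′ end, heated at 90 °C either in phosphate buffer pH 7.0 or in 1.0 M piperidine. Cleavage sites were assigned by denaturing PAGE against G + A sequencing and Fe·EDTA markers.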

[5] = Cytotoxicity against human HCT15 cells after 48 hrs by SRB assay; assay type: functional; details: HCT-15, 48 h
Procedure, shortened: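 GI50 was determined in the NCI Developmental Therapeutics Program in vitro 60-line cancer screen. Tumour lines were maintained in RPMI 1640 containing 5% FBS and 2 mM L-glutamine. Cells were inoculated at 5000–40 000 cells/well according to each line's doubling time before drug exposure.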

SK-OV-3 = experiment: Cytotoxicity against human SKOV3 cells after 48 hrs by SRB assay; assay type: functional; details: SK-OV-3, 48 h; procedure, shortened: as §4
NCI-H23 = experiment: Cytotoxicity against human NCI-H23 cells assessed as growth inhibition at 10 uM after 48 hrs by SRB assay; assay type: functional, cell-based; procedure, shortened: as §2
HT-29 = experiment: Cytotoxicity against human HT-29 cells assessed as growth inhibition at 10 uM after 48 hrs by SRB assay; assay type: functional, cell-based; procedure, shortened: as §1
SN12C = experiment: Cytotoxicity against human SN12C cells assessed as growth inhibition at 10 uM after 48 hrs by SRB assay; assay type: functional, cell-based; procedure, shortened: as §3
PC-3 = experiment: Cytotoxicity against human PC3 cells assessed as growth inhibition at 10 uM after 48 hrs by SRB assay; assay type: functional, cell-based; procedure, shortened: as §2
K562 = experiment: Cytotoxicity against human K562 cells assessed as growth inhibition at 10 uM after 48 hrs by SRB assay; assay type: functional, cell-based; procedure, shortened: as §1
OVCAR-8 = experiment: Cytotoxicity against human OVCAR8 cells assessed as growth inhibition at 10 uM after 48 hrs by SRB assay; assay type: functional, cell-based; procedure, shortened: as §2
HCT-15 = experiment: Cytotoxicity against human HCT15 cells assessed as growth inhibition at 10 uM after 48 hrs by SRB assay; assay type: functional, cell-based; procedure, shortened: as §1
UACC-62 = experiment: Cytotoxicity against human UACC62 cells assessed as growth inhibition at 10 uM after 48 hrs by SRB assay; assay type: functional, cell-based; procedure, shortened: as §3

## CC1(C)OB(c2ccc(N(CCCl)CCBr)cc2)OC1(C)C
ACHN
  growth inhibition (GI): Active
786-0
  growth inhibition (GI): Active
M14
  growth inhibition (GI): Active
HOP-92
  growth inhibition (GI): Active
LOX IMVI
  growth inhibition (GI): Active
BT-549
  growth inhibition (GI): Active
OVCAR-5
  growth inhibition (GI): Active
MDA-MB-468 [1]
  growth inhibition (GI): Active
Hs-578T
  growth inhibition (GI): Active
TK-10
  GI50: 22.6 µM
A549
  growth inhibition (GI): Active
SNB-19
  growth inhibition (GI): Active
UACC-257
  growth inhibition (GI): Active
HCC 2998
  growth inhibition (GI): Active
MDA-MB-468 [2]
  GI50: 1.49 µM
SK-MEL-2
  growth inhibition (GI): Active
CCRF-CEM
  growth inhibition (GI): Active
NCI-H522
  growth inhibition (GI): Active
DU-145
  growth inhibition (GI): Active
[3]
  Activity: Active
SF-268
  growth inhibition (GI): Active
[4]
  Activity: Active
[5]
  GI50: 17.1 µM
SK-OV-3
  GI50: 9.25 µM
NCI-H23
  growth inhibition (GI): Active
HT-29
  growth inhibition (GI): Active
SN12C
  growth inhibition (GI): Active
PC-3
  growth inhibition (GI): Active
K562
  growth inhibition (GI): Active
OVCAR-8
  growth inhibition (GI): Active
HCT-15
  growth inhibition (GI): Active
UACC-62
  growth inhibition (GI): Active

## CC1(C)OB(c2ccc(N(CCCl)CCOS(C)(=O)=O)cc2)OC1(C)C
ACHN
  growth inhibition (GI): Active
786-0
  growth inhibition (GI): Active
M14
  growth inhibition (GI): Active
HOP-92
  growth inhibition (GI): Active
LOX IMVI
  growth inhibition (GI): Active
BT-549
  growth inhibition (GI): Active
OVCAR-5
  growth inhibition (GI): Active
MDA-MB-468 [1]
  growth inhibition (GI): Active
Hs-578T
  growth inhibition (GI): Active
TK-10
  GI50: 18 µM
A549
  growth inhibition (GI): Active
SNB-19
  growth inhibition (GI): Active
UACC-257
  growth inhibition (GI): Active
HCC 2998
  growth inhibition (GI): Active
MDA-MB-468 [2]
  GI50: 1.07 µM
SK-MEL-2
  growth inhibition (GI): Active
CCRF-CEM
  growth inhibition (GI): Active
NCI-H522
  growth inhibition (GI): Active
DU-145
  growth inhibition (GI): Active
[3]
  Activity: Active
SF-268
  growth inhibition (GI): Active
[4]
  Activity: Active
[5]
  GI50: 13.5 µM
SK-OV-3
  GI50: 8.96 µM
NCI-H23
  growth inhibition (GI): Active
HT-29
  growth inhibition (GI): Active
SN12C
  growth inhibition (GI): Active
PC-3
  growth inhibition (GI): Active
K562
  growth inhibition (GI): Active
OVCAR-8
  growth inhibition (GI): Active
HCT-15
  growth inhibition (GI): Active
UACC-62
  growth inhibition (GI): Active
